# Results taken from ChEMBL document CHEMBL1146111, “Factor VIIa inhibitors: chemical optimization, preclinical pharmacokinetics, pharmacodynamics, and efficacy in an arterial baboon thrombosis model” (Bioorg Med Chem Lett, 2006).
# How the values were obtained:
# Coagulation factor VII = target: T1, Coagulation factor VII (Homo sapiens, UniProt P08709); assay: Binding affinity to F7a/TF complex; type: protein-complex assay
# T1 sequence (P08709 whole entry): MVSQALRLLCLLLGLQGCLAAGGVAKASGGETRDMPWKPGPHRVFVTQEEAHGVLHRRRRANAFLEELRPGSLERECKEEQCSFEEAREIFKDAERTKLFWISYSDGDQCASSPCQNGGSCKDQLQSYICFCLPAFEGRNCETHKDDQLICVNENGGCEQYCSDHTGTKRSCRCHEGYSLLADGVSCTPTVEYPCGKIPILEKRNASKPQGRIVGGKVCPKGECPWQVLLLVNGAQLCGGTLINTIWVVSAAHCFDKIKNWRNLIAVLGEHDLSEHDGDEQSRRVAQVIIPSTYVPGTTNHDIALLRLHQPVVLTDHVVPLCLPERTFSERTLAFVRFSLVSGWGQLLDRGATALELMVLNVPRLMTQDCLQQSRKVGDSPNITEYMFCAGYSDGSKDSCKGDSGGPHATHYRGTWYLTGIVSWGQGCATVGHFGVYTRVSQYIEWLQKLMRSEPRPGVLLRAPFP
# [1] = target: T2, Coagulation factor VII/tissue factor (Homo sapiens) (UniProt P08709+P13726); assay: Selectivity for fVIIa/TF complex over fXa; type: protein-complex assay
# In short: (§1)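 Ki ratios; fXa and thrombin assays pH 7.4, fVIIa assay with 7 nM fVIIa, 11 nM relipidated tissue factor, 5 mM CaCl2 and substrate CH3SO2-D-CHA-But-Arg-pNA.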
# [2] = target: T2, Coagulation factor VII/tissue factor (Homo sapiens); assay: Selectivity for fVIIa/TF complex over fIIa; type: protein-complex assay; in short: as §1
# [3] = target: T2, Coagulation factor VII/tissue factor (Homo sapiens); assay: Anticoagulant potency in human plasma as measured by prothrombin time; type: functional, cell-free
# In short: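 Clotting assay in human plasma on a coagulation analyzer run per manufacturer's instructions; concentration doubling prothrombin time reported.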
# Baboon [4] = assay: Effect on reduction of platelet deposition in iv dosed baboon after 60 mins; type: functional, organism-based; conditions: Papio, 1 h
# In short: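 Sigmoid Emax model fitted to dose (mg/kg) versus percent inhibition of platelet deposition relative to control at 60 min post IV bolus in the baboon A-V shunt model; ED50 is the dose producing 50% of maximum effect.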
# [5] = target: T2, Coagulation factor VII/tissue factor (Homo sapiens); assay: Anticoagulant potency in baboon as measured by prothrombin time at 0.03 mg/kg, iv 1 hr post dose; type: functional, organism-based; set-up: dose 0.03 mg/kg; conditions: Papio, target entry is the homologue from another species
# In short: (§2)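 Conscious non-anticoagulated baboons with chronic femoral arterio-venous shunt; single IV bolus, thrombogenic device inserted 5 min post dose. Device: 2 cm ePTFE graft (4 mm id) filled with relipidated tissue factor, flow 100 mL/min (shear 265/s), 60 min. Platelets: 111-In-labeled autologous, gamma camera every 5 min; fibrin: 125-I fibrinogen, graft counted after 30 days decay; PT monitored throughout; reduction vs saline control.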
# [6] = target: T2, Coagulation factor VII/tissue factor (Homo sapiens); assay: Anticoagulant potency in baboon as measured by prothrombin time at 0.1 mg/kg, iv 1 hr post dose; type: functional, organism-based; set-up: dose 0.1 mg/kg; conditions: Papio, target entry is the homologue from another species; in short: as §2
# [7] = target: T2, Coagulation factor VII/tissue factor (Homo sapiens); assay: Anticoagulant potency in baboon as measured by prothrombin time at 0.5 mg/kg, iv 1 hr post dose; type: functional, organism-based; set-up: dose 0.5 mg/kg; conditions: Papio, target entry is the homologue from another species; in short: as §2
# CYP1A2 = target: T3, CYP1A2 (Homo sapiens, UniProt P05177); assay: Inhibition of CYP1A2 at 10 uM; type: ADME
# T3 sequence (P05177 whole entry): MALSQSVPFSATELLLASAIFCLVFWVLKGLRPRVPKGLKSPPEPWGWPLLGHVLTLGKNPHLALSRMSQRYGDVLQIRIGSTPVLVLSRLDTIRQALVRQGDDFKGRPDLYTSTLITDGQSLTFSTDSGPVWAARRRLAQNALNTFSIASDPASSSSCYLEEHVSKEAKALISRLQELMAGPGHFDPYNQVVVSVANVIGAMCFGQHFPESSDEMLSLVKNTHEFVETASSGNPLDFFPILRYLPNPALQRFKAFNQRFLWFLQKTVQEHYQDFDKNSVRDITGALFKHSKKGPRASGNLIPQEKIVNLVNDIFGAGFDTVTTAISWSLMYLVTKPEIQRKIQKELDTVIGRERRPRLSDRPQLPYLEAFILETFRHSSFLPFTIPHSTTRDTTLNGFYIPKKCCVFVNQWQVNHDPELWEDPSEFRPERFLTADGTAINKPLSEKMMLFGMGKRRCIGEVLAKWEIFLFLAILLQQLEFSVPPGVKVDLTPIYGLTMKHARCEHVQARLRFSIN
# In short: (§3)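 Five cytochrome P450 isozymes tested at 10 µM; percent inhibition.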
# CYP2C9 = CYP2C9 (Homo sapiens, UniProt P11712); assay: Inhibition of CYP2C9 at 10 uM; type: ADME; in short: as §3
# CYP2C19 = CYP2C19 (Homo sapiens, UniProt P33261); assay: Inhibition of CYP2C19 at 10 uM; type: ADME; in short: as §3
# CYP2D6 = CYP2D6 (Homo sapiens, UniProt P10635); assay: Inhibition of CYP2D6 at 10 uM; type: ADME; in short: as §3
# CYP3A4 = CYP3A4 (Homo sapiens, UniProt P08684); assay: Inhibition of CYP3A4 at 10 uM; type: ADME; in short: as §3
# [8] = Plasma clearance in iv dosed C57BL/6 mice; type: ADME, organism-based; conditions: C57BL/6, mouse
# In short: (§4)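 Single IV dose to female C57BL/6 mice or male Sprague–Dawley rats, NZW rabbits, Beagle dogs, or baboons; plasma concentrations measured by LC/MS/MS.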
# Mus musculus = assay: Volume of distribution in iv dosed C57BL/6 mice; type: ADME, organism-based; conditions: in vivo; in short: as §4
# [9] = Mean residence time in iv dosed C57BL/6 mice; type: ADME, organism-based; conditions: C57BL/6, mouse, in vivo; in short: as §4
# [10] = Plasma clearance in iv dosed Sprague-Dawley rat; type: ADME, organism-based; in short: as §4
# Rattus norvegicus = assay: Volume of distribution in iv dosed Sprague-Dawley rat; type: ADME, organism-based; conditions: in vivo; in short: as §4
# [11] = Mean residence time in iv dosed Sprague-Dawley rat; type: ADME, organism-based; conditions: in vivo; in short: as §4
# [12] = Plasma clearance in iv dosed New Zealand White rabbit; type: ADME, organism-based, Oryctolagus cuniculus; in short: as §4
# Baboon [13] = assay: Inhibition of fibrin deposition in baboon at 0.03 mg/kg, iv 1 hr post dose relative to control; type: functional; conditions: Papio, in Papio anubis; in short: as §2
# Baboon [14] = assay: Inhibition of fibrin deposition in baboon at 0.1 mg/kg, iv 1 hr post dose relative to control; type: functional; conditions: Papio, in Papio anubis; in short: as §2
# Oryctolagus cuniculus = assay: Volume of distribution in iv dosed New Zealand White rabbit; type: ADME, organism-based; conditions: in vivo; in short: as §4
# [15] = Mean residence time in iv dosed New Zealand White rabbit; type: ADME, organism-based, Oryctolagus cuniculus; conditions: in vivo; in short: as §4
# [16] = Plasma clearance in iv dosed Beagle dog; type: ADME, organism-based, Canis lupus familiaris; in short: as §4
# Canis familiaris = assay: Volume of distribution in iv dosed Beagle dog; type: ADME, organism-based, Canis lupus familiaris; conditions: in vivo; in short: as §4
# [17] = Mean residence time in iv dosed Beagle dog; type: ADME, organism-based, Canis lupus familiaris; conditions: in vivo; in short: as §4
# [18] = Plasma clearance in iv dosed baboon; type: ADME, organism-based, Papio; in short: as §4
# Baboon [19] = assay: Volume of distribution in iv dosed baboon; type: ADME, organism-based, Papio; conditions: in vivo; in short: as §4
# [20] = Mean residence time in iv dosed baboon; type: ADME, organism-based, Papio; conditions: in vivo; in short: as §4
# Baboon [21] = assay: Inhibition of platelet deposition in baboon at 0.03 mg/kg, iv 1 hr post dose relative to control; type: functional; conditions: Papio, in Papio anubis; in short: as §2
# Baboon [22] = assay: Inhibition of platelet deposition in baboon at 0.1 mg/kg, iv 1 hr post dose relative to control; type: functional; conditions: Papio, in Papio anubis; in short: as §2
# Baboon [23] = assay: Inhibition of platelet deposition in baboon at 0.5 mg/kg, iv 1 hr post dose relative to control; type: functional; conditions: Papio, in Papio anubis; in short: as §2
# Baboon [24] = assay: Inhibition of fibrin deposition in baboon at 0.5 mg/kg, iv 1 hr post dose relative to control; type: functional; conditions: Papio, in Papio anubis; in short: as §2
# [25] = target: T2, Coagulation factor VII/tissue factor (Homo sapiens); assay: Ratio of prothrombin time in baboon over prothrombin time in human
# [26] = target: T2, Coagulation factor VII/tissue factor (Homo sapiens); assay: Anticoagulant potency in human plasma as measured by activated partial thromboplastin time
# Sequence of CYP2C19 (P33261 whole entry): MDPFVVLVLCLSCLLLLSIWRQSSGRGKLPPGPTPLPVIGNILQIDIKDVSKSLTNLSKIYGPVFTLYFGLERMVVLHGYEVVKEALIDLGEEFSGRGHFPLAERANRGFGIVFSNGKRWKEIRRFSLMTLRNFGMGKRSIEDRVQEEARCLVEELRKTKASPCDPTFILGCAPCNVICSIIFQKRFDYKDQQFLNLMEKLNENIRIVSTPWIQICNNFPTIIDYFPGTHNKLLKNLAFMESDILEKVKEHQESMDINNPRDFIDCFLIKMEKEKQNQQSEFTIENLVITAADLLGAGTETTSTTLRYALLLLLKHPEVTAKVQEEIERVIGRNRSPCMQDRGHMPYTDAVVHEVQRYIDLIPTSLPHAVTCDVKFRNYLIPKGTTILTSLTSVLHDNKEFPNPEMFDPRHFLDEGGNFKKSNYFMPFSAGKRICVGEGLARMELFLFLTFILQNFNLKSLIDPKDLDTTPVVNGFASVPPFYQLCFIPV
# Sequence of CYP2D6 (P10635 whole entry): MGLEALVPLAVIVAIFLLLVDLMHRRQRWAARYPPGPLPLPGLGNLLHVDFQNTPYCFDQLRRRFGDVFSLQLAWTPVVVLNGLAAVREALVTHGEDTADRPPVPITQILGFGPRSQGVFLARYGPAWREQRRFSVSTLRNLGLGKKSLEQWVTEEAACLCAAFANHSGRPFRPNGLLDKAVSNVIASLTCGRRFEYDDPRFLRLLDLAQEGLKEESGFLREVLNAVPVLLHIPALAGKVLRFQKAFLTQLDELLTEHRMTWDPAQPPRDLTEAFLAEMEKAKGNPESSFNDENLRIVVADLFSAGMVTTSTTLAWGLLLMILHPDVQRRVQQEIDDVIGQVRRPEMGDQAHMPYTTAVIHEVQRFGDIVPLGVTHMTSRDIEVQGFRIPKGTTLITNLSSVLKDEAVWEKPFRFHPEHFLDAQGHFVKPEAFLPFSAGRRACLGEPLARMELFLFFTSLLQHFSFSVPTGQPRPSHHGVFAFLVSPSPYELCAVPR
# Sequence of CYP2C9 (P11712 whole entry): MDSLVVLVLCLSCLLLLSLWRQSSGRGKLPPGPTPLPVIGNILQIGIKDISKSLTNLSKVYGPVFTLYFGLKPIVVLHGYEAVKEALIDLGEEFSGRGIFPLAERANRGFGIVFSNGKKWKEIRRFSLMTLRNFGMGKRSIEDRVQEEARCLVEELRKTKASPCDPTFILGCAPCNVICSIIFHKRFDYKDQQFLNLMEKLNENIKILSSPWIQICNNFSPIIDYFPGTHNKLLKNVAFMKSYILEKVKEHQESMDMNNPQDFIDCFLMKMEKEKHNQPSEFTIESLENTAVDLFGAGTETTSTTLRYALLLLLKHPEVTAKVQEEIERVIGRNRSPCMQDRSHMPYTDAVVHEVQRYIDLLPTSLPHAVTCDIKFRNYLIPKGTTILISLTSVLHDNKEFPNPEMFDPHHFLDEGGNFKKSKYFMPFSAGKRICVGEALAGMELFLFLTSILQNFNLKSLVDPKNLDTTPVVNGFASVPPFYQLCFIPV
# Sequence of CYP3A4 (P08684 whole entry): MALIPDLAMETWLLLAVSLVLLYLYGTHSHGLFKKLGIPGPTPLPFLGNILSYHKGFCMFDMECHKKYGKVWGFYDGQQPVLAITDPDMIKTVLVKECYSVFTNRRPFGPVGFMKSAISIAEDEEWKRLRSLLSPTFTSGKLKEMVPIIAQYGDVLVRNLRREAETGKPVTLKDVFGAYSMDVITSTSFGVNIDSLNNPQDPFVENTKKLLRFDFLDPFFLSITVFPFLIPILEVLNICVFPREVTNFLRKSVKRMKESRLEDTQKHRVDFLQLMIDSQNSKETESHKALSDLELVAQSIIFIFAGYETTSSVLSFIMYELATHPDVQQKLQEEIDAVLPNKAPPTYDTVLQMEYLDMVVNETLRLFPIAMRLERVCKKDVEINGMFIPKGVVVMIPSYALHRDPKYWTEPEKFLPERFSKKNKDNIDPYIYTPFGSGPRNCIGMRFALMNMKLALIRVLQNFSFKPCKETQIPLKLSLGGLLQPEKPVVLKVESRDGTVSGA
structure (smiles),measurement,setting,value
N=C(N)c1ccc2[nH]c(-c3cc(C(CC(=O)O)C(=O)O)cc(-c4cc(CCC(=O)O)ccc4O)c3O)nc2c1 (configuration not stated),Ki,Coagulation factor VII,13 nM
same,Ratio Ki,[1],350
same,Ratio Ki,[2],11500
same,2PT,[3],5.4 µM
N=C(N)c1ccc2nc(-c3cc(C(CC(=O)O)C(=O)O)cc(-c4cc(CC(=O)O)ccc4O)c3O)[nH]c2c1 (configuration not stated),Ki,Coagulation factor VII,12 nM
N=C(N)c1ccc2[nH]c(-c3cc(C(CC(=O)O)C(=O)O)cc(-c4cc(CC(N)=O)ccc4O)c3O)nc2c1 (configuration not stated),Ratio Ki,[1],280
same,Ratio Ki,[2],12500
same,2PT,[3],6.4 µM
N=C(N)c1ccc2[nH]c(-c3cc(C(CC(=O)O)C(=O)O)cc(-c4cc(F)ccc4O)c3O)nc2c1 (configuration not stated),Ratio Ki,[1],1800
same,Ratio Ki,[2],55500
same,2PT,[3],10.2 µM
N=C(N)c1ccc2[nH]c(-c3cc(C(CC(=O)O)C(=O)O)cc(-c4cc(CN)ccc4O)c3O)nc2c1 (configuration not stated),Ki,Coagulation factor VII,35 nM
same,Ratio Ki,[1],510
same,Ratio Ki,[2],4200
same,2PT,[3],2.9 µM
N=C(N)c1ccc2nc(-c3cc(C(CC(=O)O)C(=O)O)cc(-c4cc(CC(N)=O)ccc4O)c3O)[nH]c2c1 (configuration not stated),Ki,Coagulation factor VII,12 nM
N=C(N)c1ccc2[nH]c(-c3cc(C(CC(=O)O)C(=O)O)cc(-c4cc(C(=O)O)ccc4O)c3O)nc2c1 (configuration not stated),Ki,Coagulation factor VII,43 nM
same,Ratio Ki,[1],300
same,Ratio Ki,[2],3500
same,2PT,[3],8.2 µM
N=C(N)c1ccc2[nH]c(-c3cc(C(CC(=O)O)C(=O)O)cc(-c4cc(CC(=O)O)ccc4O)c3O)nc2c1 (configuration not stated),Ratio Ki,[1],125
same,Ratio Ki,[2],12500
same,2PT,[3],6.2 µM
N=C(N)c1ccc2[nH]c(-c3cc(C(CC(=O)O)C(=O)O)cc(-c4cc(CNC(N)=O)ccc4O)c3O)nc2c1 (configuration not stated),EC50,Baboon [4],170 nM
same,ED50,"Baboon [4]; in Papio anubis, iv",0.06 mg/kg
same,Emax,"Baboon [4]; in Papio anubis, iv",99%
same,PT,[5],11.3 s
same,PT,[6],11.3 s
same,PT,[7],11.6 s
same,Ratio Ki,[1],3600
same,Ratio Ki,[2],> 100000
same,inhibition at 10 µM,CYP1A2,< 40%
same,inhibition at 10 µM,CYP2C9,< 40%
same,inhibition at 10 µM,CYP2C19,< 40%
same,inhibition at 10 µM,CYP2D6,< 40%
same,inhibition at 10 µM,CYP3A4,< 40%
same,clearance,[8],0.103 mL/min
same,Vdss,Mus musculus,2.43 mL
same,MRT,[9],0.392 h
same,clearance,[10],0.81 mL/min
same,Vdss,Rattus norvegicus,55.2 mL
same,MRT,[11],1.15 h
same,clearance,[12],6.1 mL/min
same,inhibition in vivo at 0.03 mg/kg,Baboon [13],20%
same,inhibition in vivo at 0.1 mg/kg,Baboon [14],64%
same,Vdss,Oryctolagus cuniculus,1080 mL
same,MRT,[15],3.03 h
same,clearance,[16],30.5 mL/min
same,Vdss,Canis familiaris,6750 mL
same,MRT,[17],3.73 h
same,clearance,[18],26.5 mL/min
same,Vdss,Baboon [19],5854 mL
same,MRT,[20],3.87 h
same,inhibition in vivo at 0.03 mg/kg,Baboon [21],14%
same,inhibition in vivo at 0.1 mg/kg,Baboon [22],61%
same,inhibition in vivo at 0.5 mg/kg,Baboon [23],87%
same,inhibition in vivo at 0.5 mg/kg,Baboon [24],86%
same,Ratio,[25],1.05
same,2aPTT,[26],0.8 µM
N=C(N)c1ccc2[nH]c(-c3cc(C(CC(=O)O)C(=O)O)cc(-c4cc(NC(N)=O)ccc4O)c3O)nc2c1 (configuration not stated),Ki,Coagulation factor VII,44 nM
same,Ratio Ki,[1],270
same,Ratio Ki,[2],3400
same,2PT,[3],4.9 µM
N=C(N)c1ccc2[nH]c(-c3cc(C(CC(=O)O)C(=O)O)cc(-c4cc(C(N)=O)ccc4O)c3O)nc2c1 (configuration not stated),Ki,Coagulation factor VII,14 nM
same,Ratio Ki,[1],1100
same,Ratio Ki,[2],10700
same,2PT,[3],3.6 µM
